# Compounds with a hit are over-represented: about 4.6% of the library has one in this group of screens.
# TAAR1 ag = human TAAR1 agonists, primary screen, Fluo-8 calcium fluorescence, CHO RD-HGA16 cells | Trace amine-associated receptor 1 (Homo sapiens), Q96RJ0 | vehicle wells 0%, saturating PEA agonist 100% | activation, % at 3 µM | 360,000 compounds, 0.99% hits | AID 624467, 2012;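 active = activation above the mean activation of all test compounds in the run plus 3 SD, cut at about 38% in these data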
# Target sequence (Q96RJ0 whole entry, looked up): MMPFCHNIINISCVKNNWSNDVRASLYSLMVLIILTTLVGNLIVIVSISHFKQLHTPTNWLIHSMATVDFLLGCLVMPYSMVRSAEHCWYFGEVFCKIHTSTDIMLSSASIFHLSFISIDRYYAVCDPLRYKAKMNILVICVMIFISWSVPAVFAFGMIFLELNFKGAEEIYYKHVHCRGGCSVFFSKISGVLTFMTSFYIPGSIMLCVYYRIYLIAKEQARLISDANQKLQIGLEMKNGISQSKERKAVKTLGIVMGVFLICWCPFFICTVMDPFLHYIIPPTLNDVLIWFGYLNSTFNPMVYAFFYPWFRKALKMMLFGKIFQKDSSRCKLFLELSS
#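 Repeats: no replicates (n 1) | Material: CHO-derived RD-HGA16 cells with stable Gα16 and human TAAR1 | Technique: Kinetic Fluo-8 calcium fluorescence | Schedule: 17-24 h seeding, 75 min 37 °C dye, 30 min RT | Evaluation: % activation from peak over basal fluorescence ratio, DMSO-to-PEA scaled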
# GPR7 antagonist = GPR7 receptor antagonists, primary screen, cell-based, fluorescence, single concentration; Neuropeptides B/W receptor type 1 (Homo sapiens), P48145; GPR7-expressing cells, fluorescence antagonist assay; inhibition, % at 4.4 µM; 290,000 compounds, 1.1% hits; AID 1861, 2009; in the data active = inhibition above about 16%, passing the limit was not always enough;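 note: cells stimulated with the agonist NPW; 0% = agonist with vehicle and 100% = vehicle without agonist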
# Target sequence (P48145 whole entry, looked up): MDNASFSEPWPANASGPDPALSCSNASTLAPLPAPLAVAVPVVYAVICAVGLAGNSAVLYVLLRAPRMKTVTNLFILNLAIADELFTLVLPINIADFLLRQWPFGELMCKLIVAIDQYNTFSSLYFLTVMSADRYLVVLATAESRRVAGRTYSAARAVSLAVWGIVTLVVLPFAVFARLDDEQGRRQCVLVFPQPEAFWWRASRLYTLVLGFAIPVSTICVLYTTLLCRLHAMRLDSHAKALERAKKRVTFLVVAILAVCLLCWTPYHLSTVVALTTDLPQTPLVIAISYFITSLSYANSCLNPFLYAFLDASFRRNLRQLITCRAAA
# OX1R antag-1 = OX1R (HCRTR1) antagonists, primary screen, fluorescence, CHO/OX1R cells, Fluo-8 calcium, orexin A; Orexin/Hypocretin receptor type 1 (Homo sapiens), O43613; Fluo-8 calcium fluorescence; inhibition, % at 5 µM; 330,000 compounds, 0.43% hits;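 active = inhibition above its plate's threshold, mean inhibition of all tested compounds on the plate plus 3 SD, cut at about 37% in these data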;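 note: 0% = orexin A challenge wells and 100% = SB-334867-A antagonist wells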
# OX1R antag-2 = antagonists of human orexin 1 receptor (OX1R). AID 485270, 2010. Orexin/Hypocretin receptor type 1 (Homo sapiens), O43613. 330,000 compounds, 1.8% hits. inhibition, % at 6.6 µM. OX1R-expressing cells, FRET antagonist read-out; in the data active = inhibition mostly above about 38%, no sharp cut-off; inactive = mostly below about 40%;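 note: 0% = agonist challenge alone and 100% = reference antagonist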
# TAAR1 antagonist = human TAAR1 antagonists, primary screen, Fluo-8 calcium fluorescence, CHO RD-HGA16 cells | antagonist | AID 624466, 2012 | Trace amine-associated receptor 1 (Homo sapiens), Q96RJ0 | inhibition, % at 3 µM | 360,000 compounds, 1.5% hits;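 active = inhibition above a per-plate cutoff, the mean inhibition of test compounds on that plate plus 3 SD, cut at about 49% in these data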;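 note: 0% = DMSO plus EC80 beta-PEA response and 100% = DMSO alone without agonist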
#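 System: RD-HGA16 CHO cells with stable hTAAR1 and Gα16 | Probe or stimulus: EC80 β-phenethylamine stimulus | Dosing: 3 µM, single point | Times: Dye loading 75 min at 37 °C, then 30 min room temperature | Measured by: Fluo-8 calcium-sensitive fluorescence | Read-out basis: % inhibition of agonist calcium response | Replicates: n of 1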
# CHO parental Ca = ATP-evoked calcium signal inhibitors, parental CHO, primary screen, counter-screen for OX1R antagonist project, cell-based, fluorescence, Fluo-8 calcium dye | inhibition, % at 5.6 µM | AID 463079, 2010 | parental CHO-K1, ATP-induced calcium, Fluo-8 fluorescence | 330,000 compounds, 0.63% hits;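 active = inhibition above that plate's mean sample inhibition plus 3 SD, cut at about 26% in these data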;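 note: 0% = ATP-challenged DMSO wells and 100% = DMSO wells without ATP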
#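 material = parental CHO cells | also added = ATP as calcium-mobilizing challenge | dosing = single point at 5.6 µM | detection = intracellular calcium via Fluo-8 no-wash fluorescent dye | read-out = % inhibition | benchmarks = low control ATP plus DMSO, high control DMSO only | repeats = one well per compound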
# TAAR1 ag confirm = human TAAR1 agonists, retest of hits, confirmation, Fluo-8 calcium fluorescence, CHO RD-HGA16 cells; shares compounds with TAAR1 ag; scaled: DMSO 0%, maximal phenethylamine 100%; activation, % at 3 µM; 2,400 compounds, 82% hits;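 active = activation above a cutoff set at the run's mean compound activation plus 3 SD, cut at about 39% in these data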
# Ga16 ag counter = nonselective calcium mobilization agonists, CHO-Ga16 cells, counter-screen for hTAAR1 agonist project, cell-based, fluorescence, CHO-Ga16 parental line | shares compounds with TAAR1 ag | Fluo-8 calcium fluorescence; normalized to maximal ATP response, DMSO zero | activation, % at 3 µM | 2,400 compounds, 50% hits | AID 651787, 2012;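 active = activation above the run cutoff, the mean activation over all tested wells plus 3 SD, cut at about 12% in these data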;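 note: 0% = DMSO wells and 100% = maximal ATP response on the peak over basal ratio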
# TAAR1 desensitize = TAAR1 desensitization by agonist hits, confirmation, counter-screen for TAAR1 agonist project, cell-based, fluorescence, tachyphylaxis; 2,400 compounds, 46% hits; CHO RD-HGA16 hTAAR1, Fluo-8 calcium, beta-PEA response inhibition; shares compounds with TAAR1 ag; inhibition, % at 3 µM;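 active = inhibition above the run cutoff, the mean inhibition of all test compounds plus 3 SD, cut at about 49% in these data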;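 note: beta-PEA stimulus applied at its EC80; loss of beta-PEA calcium signal after compound pretreatment read as receptor desensitization; 0% = DMSO with beta-PEA at EC80 and 100% = DMSO alone without agonist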
# Ga16 nonsel ant = inhibition of ATP-evoked calcium response in CHO-Ga16 cells, counter-screen for TAAR1 agonist project, cell-based, fluorescence; shares compounds with TAAR1 ag; CHO-Ga16 ATP-induced calcium, Fluo-8 fluorescence; inhibition, % at 3 µM; 2,400 compounds, 39% hits;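 active = inhibition above the plate's mean compound inhibition plus 3 SD, computed per plate, cut at about 22% in these data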;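 note: 0% = EC80 ATP with DMSO and 100% = DMSO wells without ATP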
# Active calls of the source: *; nt = not tested or not shown.
SMILES,TAAR1 ag,GPR7 antagonist,OX1R antag-1,OX1R antag-2,TAAR1 antagonist,CHO parental Ca,TAAR1 ag confirm,Ga16 ag counter,TAAR1 desensitize,Ga16 nonsel ant
COc1ccccc1C(=O)Oc1ccc2ccc(=O)oc2c1,0,-9,-19,14,-7,-12,nt,nt,nt,nt
O=C(COC(=O)c1cc(=O)[nH]c2ccccc12)c1ccc(Br)cc1,-3,-10,-15,-1,-29,-15,nt,nt,nt,nt
O=C(NNc1c2ccccc2nc2ccccc12)c1cccc(O)c1,3,-6,-4,26,19,-13,nt,nt,nt,nt
O=C(CCC(=O)N1CCSc2ccccc21)Nc1cccc(F)c1,7,-1,-12,-1,6,-1,nt,nt,nt,nt
CCc1ccc(/C=N\NC(=O)c2ccc(Br)o2)s1,-1,-11,-14,36,6,-8,nt,nt,nt,nt
CC(C)c1ccc(NC(=O)CN2C(=O)c3ccccc3S2(=O)=O)cc1,3,5,4,15,9,-1,nt,nt,nt,nt
CCn1cc([C@@H]2C[C@H]3CN(Cc4cccc(Cl)c4)C(=O)[C@]34CCCN24)cn1,5,7,-15,21,5,-20,nt,nt,nt,nt
CN(C[C@@H](Cc1cccc2ccccc12)N(C[C@H](Cc1ccccc1)N(CCc1ccccc1)N=O)N=O)N=O,51*,-5,-30,34,8,-18,76*,3,18,8
CCCCOC(=O)Cn1c(-c2ccccc2)nc2ccccc2c1=O,1,-8,-44,20,-21,-21,nt,nt,nt,nt
C=CCn1c(N)c(C(=O)Nc2ccc(C)cc2)sc1=S,62*,1,-11,17,40,-7,-4,-1,1,12
CN(CC(=O)Nc1ccccc1N1CCOCC1)S(=O)(=O)c1ccc(Cl)cc1,12,4,-9,7,39,-15,nt,nt,nt,nt
Cn1c(=O)c(C(=O)NNC(=O)c2ccccc2F)c(O)c2ccccc21,48*,-1,-10,6,6,2,60*,43*,12,22*
COc1cccc(NC(=O)c2cc(=O)c3ccccc3o2)c1,3,10,-23,7,4,-8,nt,nt,nt,nt
OCCNCc1cc(Br)ccc1OCc1ccc(Cl)cc1Cl,56*,21,nt,nt,-7,nt,79*,49*,51*,41*
CC(C)CC1=NN2C(=N)/C(=C\c3coc4ccccc4c3=O)C(=O)N=C2S1,355*,-10,nt,nt,104*,nt,149*,131*,82*,80*
CC1CCN(c2ccc(NC(=O)Cc3ccccc3)cc2)CC1,84*,-19,-7,15,53*,32,-1,20*,1,13
O=C(O)COCC(=O)NCc1csc2ccccc12,51*,-7,-4,1,-40,-11,55*,0,26,6
CC(C)C(NS(=O)(=O)c1ccc2c(c1)OCCCO2)C(=O)O (centres undefined),0,-1,10,10,11,-2,nt,nt,nt,nt
Cc1noc(C)c1S(=O)(=O)N(C)C[C@H]1Oc2ccc(NS(=O)(=O)c3cn(C)cn3)cc2C(=O)N([C@H](C)CO)C[C@@H]1C,2,nt,0,-5,-7,-7,nt,nt,nt,nt
O=C1C=C(N2CCOCC2)c2cccc3cccc1c23,11,nt,nt,nt,0,nt,nt,nt,nt,nt
O=C(O)/C=C/C(=O)NCCc1ccccc1,118*,17,-1,9,80*,-7,105*,1,98*,6
CCCc1c(C(=O)N/N=C/c2cccs2)nnn1-c1nonc1N,65*,-19,-7,16,-14,-3,27,19*,4,15
Cc1nn(-c2ccc(Cl)cc2)c(=O)c2ccccc12,2,1,-17,3,2,-1,nt,nt,nt,nt
O=C(NCc1ccco1)c1cc([N+](=O)[O-])ccc1N1CCCCC1,3,6,-23,34,-11,-11,nt,nt,nt,nt
Cc1cc2c(cc1C)-n1nnnc1C(N(C)CCc1ccccc1)C(=O)N2 (centres undefined),54*,nt,nt,nt,18,nt,65*,6,36,10
SMILES,TAAR1 ag,GPR7 antagonist,OX1R antag-1,OX1R antag-2,TAAR1 antagonist,CHO parental Ca,TAAR1 ag confirm,Ga16 ag counter,TAAR1 desensitize,Ga16 nonsel ant
O=C(CN1CCC(NC(=O)c2ccco2)CC1)Nc1ccccc1C(F)(F)F,-2,-17,-12,12,4,-19,nt,nt,nt,nt
C=CCN1C=C/C(=C\C=C(C#N)C#N)c2ccccc21,66*,-3,4,32,29,19,74*,8,66*,26*
O=c1c2cc([N+](=O)[O-])cc([N+](=O)[O-])c2[nH]n1-c1ccccc1,2,-6,-11,6,-21,-2,nt,nt,nt,nt
CC(C)CC(c1nnnn1Cc1cccs1)N1CCN(c2nc3ccccc3s2)CC1 (centres undefined),5,-12,-16,14,6,-26,nt,nt,nt,nt
Cc1nn(Cc2ccccc2)c(C)c1/C=N/NC(=O)c1cccnc1,7,-5,2,6,17,-6,nt,nt,nt,nt
CCCCC(CC)CNC(=O)C1C2C=CC(C2)C1C(=O)O (centres undefined),78*,-8,-7,12,49*,-3,90*,5,51*,-3
O=C(CNc1cc([N+](=O)[O-])ccc1NCCO)Nc1cccc(S(=O)(=O)N2CCCCC2)c1,2,nt,-5,8,-6,-5,nt,nt,nt,nt
O=C(Nc1ccc(Cl)cc1)C1C2CCCCC21 (centres undefined),57*,23,32,17,59*,62*,18,3,7,9
O=C(Nc1nc(-c2cccs2)cs1)c1ccco1,-1,-12,-26,10,-9,-26,nt,nt,nt,nt
N#Cc1cccc(NC(=O)CSc2ccc3c4c(cccc24)C(=O)c2ccccc2-3)c1,86*,-6,75*,62,87*,59*,47*,57*,73*,77*
